Active and inactive are the calls of the source. The rule behind the calls is not given here.
Key:
CCRF-CEM [1] = test: Antioxidant activity in human CCRF-CEM cells assessed as suppression of diethyl maleate-induced ROS generation preincubated for 18 hrs prior to diethyl maleate-challenge measured after 1 hr by FACS flow cytometric analysis in presence of DCFH-DA; format: functional, cell-based
Procedure, shortened: (§1)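 Lymphocytes (Coriell, RPMI with 15% FBS) or CCRF-CEM cells (RPMI with 10% FBS), 2.5 × 10⁵ cells/mL, exposed to compounds for 18 h at 37 °C, then 5 mM diethyl maleate for 1 h. Cells washed in PBS, loaded with 10 µM DCFH-DA in PBS/10 mM glucose for 25 min at 37 °C in the dark. DCF read by flow cytometry (488 nm excitation, 530 nm emission). Mean ± S.E.M., three experiments in duplicate.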

[2] = Effect on total ATP level in Leber's optic atrophy disease patient GM10744 cells at 25 uM after 48 hrs by bioluminescence assay relative to control; format: functional, Homo sapiens
Procedure, shortened: (§2)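 Lymphocytes were adapted to glucose-free RPMI with 25 mM galactose for at least one week. Cells at 2 × 10⁵ cells/mL were given compound at final 5, 10 or 25 µM for 48 h at 37 °C, 5% CO₂. Total intracellular ATP was measured by luciferase bioluminescence kit and expressed as % of untreated control.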

GM15850 [3] = test: Effect on total ATP level in Friedreich's ataxia disease patient GM15850 cells at 10 uM after 48 hrs by bioluminescence assay relative to control; format: functional, Homo sapiens; procedure, shortened: as §2
Bos taurus [4] = species on record: Bos taurus; test: Inhibition of NADH oxidase activity of bovine heart mitochondrial […] at 5 uM after 5 mins by spectrophotometric analysis relative to control; values are per cent of control
GM15850 [5] = test: Effect on total ATP level in Friedreich's ataxia disease patient GM15850 cells at 5 uM after 48 hrs by bioluminescence assay relative to control; format: functional, Homo sapiens; procedure, shortened: as §2
CCRF-CEM [6] = test: Cytoprotective activity against diethyl maleate-induced oxidative stress in human CCRF-CEM cells assessed as cell viability at 2.5 uM preincubated for 15 hrs prior to diethyl maleate-challenge measured after 6 hrs by hemocytometer-based assay; format: functional
Procedure, shortened: (§3)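 Cells seeded at 5 × 10⁵ cells/mL, preincubated with 0.5 or 2.5 µM compound at 37 °C, 5% CO₂, then given 5 mM diethyl maleate for 6 h. Viable cells counted by trypan blue exclusion on a hemocytometer. Viability expressed as % of untreated control. Three independent experiments in triplicate, mean ± S.E.M.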

[7] = Effect on total ATP level in CoQ10-deficient human GM17932 cells at 25 uM after 48 hrs by bioluminescence assay relative to control; format: functional; procedure, shortened: as §2
[8] = Effect on total ATP level in CoQ10-deficient human GM17932 cells at 5 uM after 48 hrs by bioluminescence assay relative to control; format: functional; procedure, shortened: as §2
Homo sapiens [9] = species on record: Homo sapiens; test: Cytoprotective activity against diethyl maleate-induced oxidative stress in Parkinson's disease patient GM15010 cells assessed as cell viability at 0.5 uM preincubated for 15 hrs prior to diethyl maleate-challenge measured after 6 hrs by hemocytometer-based assay; format: functional; procedure, shortened: as §3
Homo sapiens [10] = species on record: Homo sapiens; test: Effect on total ATP level in CoQ10-deficient human GM17932 cells after 48 hrs by bioluminescence assay; format: functional; procedure, shortened: as §2
GM15850 [11] = test: Cytoprotective activity against diethyl maleate-induced oxidative stress in Friedreich's ataxia disease patient GM15850 cells assessed as cell viability at 0.5 uM preincubated for 15 hrs prior to diethyl maleate-challenge measured after 6 hrs by hemocytometer-based assay; format: functional; details: Homo sapiens; procedure, shortened: as §3
GM15850 [12] = test: Cytoprotective activity against diethyl maleate-induced oxidative stress in Friedreich's ataxia disease patient GM15850 cells assessed as cell viability at 2.5 uM preincubated for 15 hrs prior to diethyl maleate-challenge measured after 6 hrs by hemocytometer-based assay; format: functional; details: Homo sapiens; procedure, shortened: as §3
Homo sapiens [13] = species on record: Homo sapiens; test: Cytoprotective activity against diethyl maleate-induced oxidative stress in Leber's optic atrophy disease patient GM10744 cells assessed as cell viability at 0.5 uM preincubated for 15 hrs prior to diethyl maleate-challenge measured after 6 hrs by hemocytometer-based assay; format: functional; procedure, shortened: as §3
Homo sapiens [14] = species on record: Homo sapiens; test: Cytoprotective activity against diethyl maleate-induced oxidative stress in Parkinson's disease patient GM15010 cells assessed as cell viability at 2.5 uM preincubated for 15 hrs prior to diethyl maleate-challenge measured after 6 hrs by hemocytometer-based assay; format: functional; procedure, shortened: as §3
[15] = Effect on total ATP level in Leber's optic atrophy disease patient GM10744 cells at 10 uM after 48 hrs by bioluminescence assay relative to control; format: functional, Homo sapiens; procedure, shortened: as §2
Homo sapiens [16] = species on record: Homo sapiens; test: Antioxidant activity in Leber's optic atrophy disease patient GM10744 cells assessed as suppression of diethyl maleate-induced ROS generation at 0.025 to 2.5 uM preincubated for 18 hrs prior to diethyl maleate-challenge measured after 1 hr by FACS flow cytometric analysis in presence of DCFH-DA; format: functional; procedure, shortened: as §1
[17] = Effect on total ATP level in Leber's optic atrophy disease patient GM10744 cells at 5 uM after 48 hrs by bioluminescence assay relative to control; format: functional, Homo sapiens; procedure, shortened: as §2
Bos taurus [18] = species on record: Bos taurus; test: Inhibition of NADH-ubiquinone oxidoreductase in bovine heart mitochondria after 5 mins by spectrophotometric analysis relative to control
Procedure, shortened: (§4)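 Bovine heart submitochondrial particles, 12 µg, incubated 5 min at 39 °C with compound in 50 mM phosphate pH 7.4, 0.25 M sucrose, 1 mM MgCl₂, 2 mM KCN, plus antimycin A. Reaction started with 50 µM NADH and 50 µM coenzyme Q₁; NADH loss read at 340 nm. K_I derived. Mean of three experiments in triplicate.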

Bos taurus [19] = species on record: Bos taurus; test: Inhibition of NADH oxidase activity of bovine heart mitochondrial […] at 10 uM after 5 mins by spectrophotometric analysis relative to control; values are per cent of control
Bos taurus [20] = species on record: Bos taurus; test: Inhibition of NADH oxidase activity of bovine heart mitochondrial […] at 1 uM after 5 mins by spectrophotometric analysis relative to control; values are per cent of control
Homo sapiens [21] = species on record: Homo sapiens; test: Cytoprotective activity against diethyl maleate-induced oxidative stress in Leigh's syndrome patient GM13740 cells assessed as cell viability at 0.5 uM preincubated for 15 hrs prior to diethyl maleate-challenge measured after 6 hrs by hemocytometer-based assay; format: functional; procedure, shortened: as §3
Homo sapiens [22] = species on record: Homo sapiens; test: Cytoprotective activity against diethyl maleate-induced oxidative stress in Leigh's syndrome patient GM13740 cells assessed as cell viability at 2.5 uM preincubated for 15 hrs prior to diethyl maleate-challenge measured after 6 hrs by hemocytometer-based assay; format: functional; procedure, shortened: as §3
Homo sapiens [23] = species on record: Homo sapiens; test: Cytoprotective activity against diethyl maleate-induced oxidative stress in Leber's optic atrophy disease patient GM10744 cells assessed as cell viability at 2.5 uM preincubated for 15 hrs prior to diethyl maleate-challenge measured after 6 hrs by hemocytometer-based assay; format: functional; procedure, shortened: as §3
Homo sapiens [24] = species on record: Homo sapiens; test: Cytoprotective activity against diethyl maleate-induced oxidative stress in Alzheimer's disease patient AG06849 cells assessed as cell viability at 0.5 uM preincubated for 15 hrs prior to diethyl maleate-challenge measured after 6 hrs by hemocytometer-based assay; format: functional; procedure, shortened: as §3
GM15850 [25] = test: Effect on total ATP level in Friedreich's ataxia disease patient GM15850 cells at 25 uM after 48 hrs by bioluminescence assay relative to control; format: functional, Homo sapiens; procedure, shortened: as §2
Homo sapiens [26] = species on record: Homo sapiens; test: Effect on total ATP level in Leber's optic atrophy disease patient GM10744 cells after 48 hrs by bioluminescence assay; format: functional; procedure, shortened: as §2
[27] = Effect on total ATP level in CoQ10-deficient human GM17932 cells at 10 uM after 48 hrs by bioluminescence assay relative to control; format: functional; procedure, shortened: as §2
Homo sapiens [28] = species on record: Homo sapiens; test: Cytoprotective activity against diethyl maleate-induced oxidative stress in Alzheimer's disease patient AG06849 cells assessed as cell viability at 2.5 uM preincubated for 15 hrs prior to diethyl maleate-challenge measured after 6 hrs by hemocytometer-based assay; format: functional; procedure, shortened: as §3
Homo sapiens [29] = species on record: Homo sapiens; test: Antioxidant activity in Alzheimer's disease patient AG06849 cells assessed as suppression of diethyl maleate-induced ROS generation at 0.025 to 2.5 uM preincubated for 18 hrs prior to diethyl maleate-challenge measured after 1 hr by FACS flow cytometric analysis in presence of DCFH-DA; format: functional; procedure, shortened: as §1
CCRF-CEM [30] = test: Antioxidant activity in human CCRF-CEM cells assessed as suppression of diethyl maleate-induced ROS generation at 0.025 to 2.5 uM preincubated for 18 hrs prior to diethyl maleate-challenge measured after 1 hr by FACS flow cytometric analysis in presence of DCFH-DA; format: functional, cell-based; procedure, shortened: as §1
GM15850 [31] = test: Effect on total ATP level in Friedreich's ataxia disease patient GM15850 cells after 48 hrs by bioluminescence assay; format: functional; details: Homo sapiens; procedure, shortened: as §2
CCRF-CEM [32] = test: Cytoprotective activity against diethyl maleate-induced oxidative stress in human CCRF-CEM cells assessed as cell viability at 0.5 uM preincubated for 15 hrs prior to diethyl maleate-challenge measured after 6 hrs by hemocytometer-based assay; format: functional; procedure, shortened: as §3
[33] = Inhibition of NADH-ubiquinone oxidoreductase in bovine heart mitochondria after 5 mins by spectrophotometric analysis; design: species or system Bos taurus; procedure, shortened: as §4

Structure (SMILES): COC1=C(OC)C(=O)C(CCCCCCCCCCO)=C(C)C1=O [IDEBENONE]
- Activity (CCRF-CEM [1]): Dose-dependent effect
- Activity [2]: 3%
- Activity (GM15850 [3]): 45.6%
- residual activity (Bos taurus [4]): 19.3%
- Activity (GM15850 [5]): 73%
- Activity (CCRF-CEM [6]): Active
- Activity [7]: 1.6%
- Activity [8]: 79.8%
- Activity (Homo sapiens [9]): inactive
- Activity (Homo sapiens [10]): Dose-dependent effect
- Activity (GM15850 [11]): inactive
- Activity (GM15850 [12]): Active
- Activity (Homo sapiens [13]): inactive
- Activity (Homo sapiens [14]): Active
- Activity [15]: 29.9%
- Activity (Homo sapiens [16]): Active
- Activity [17]: 55.7%
- Imax (Bos taurus [18]): 84%
- residual activity (Bos taurus [19]): 13.2%
- residual activity (Bos taurus [20]): 57.4%
- Activity (Homo sapiens [21]): inactive
- Activity (Homo sapiens [22]): Active
- Activity (Homo sapiens [23]): Active
- Activity (Homo sapiens [24]): inactive
- Activity (GM15850 [25]): 2.6%
- Activity (Homo sapiens [26]): Dose-dependent effect
- Activity [27]: 45.7%
- Activity (Homo sapiens [28]): Active
- Activity (Homo sapiens [29]): Active
- Activity (CCRF-CEM [30]): Active
- Activity (GM15850 [31]): Dose-dependent effect
- Activity (CCRF-CEM [32]): inactive
- IC50 [33]: 6 µM
- Ki [33]: 4 µM
